Experiments:
Assay type in all cases: functional, cell-based
[1] = target: T1, Alpha-1A adrenergic receptor (Homo sapiens) (UniProt P35348); experiment: Antagonist activity at human alpha1A receptor assessed as inhibition of intracellular calcium mobilization by FLIPR assay
T1 sequence (whole entry): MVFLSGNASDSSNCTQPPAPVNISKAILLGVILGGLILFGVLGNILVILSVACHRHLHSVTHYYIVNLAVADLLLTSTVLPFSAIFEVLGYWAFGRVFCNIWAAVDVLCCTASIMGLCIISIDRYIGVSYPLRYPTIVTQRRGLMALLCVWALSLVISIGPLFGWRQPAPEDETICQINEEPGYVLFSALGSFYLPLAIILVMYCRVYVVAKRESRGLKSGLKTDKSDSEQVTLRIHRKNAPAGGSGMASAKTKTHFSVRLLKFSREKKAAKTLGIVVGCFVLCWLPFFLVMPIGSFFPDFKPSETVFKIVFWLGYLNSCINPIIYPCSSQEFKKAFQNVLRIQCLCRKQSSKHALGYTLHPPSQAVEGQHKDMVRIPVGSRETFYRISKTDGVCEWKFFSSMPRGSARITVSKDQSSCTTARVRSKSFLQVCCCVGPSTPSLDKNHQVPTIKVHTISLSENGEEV
Procedure, shortened: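 Human α1A-adrenergic receptor, FLIPR Tetra calcium-mobilization assay with a calcium-sensitive fluorescent dye. Ke was derived from agonist concentration-response EC50 shifts by a single antagonist concentration, using Ke = [L]/(DR-1) as for the 5-HT2A set.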

[2] = target: 5-hydroxytryptamine receptor 2A (Homo sapiens) (UniProt P28223); experiment: Antagonist activity at human 5-HT2A receptor assessed as inhibition of intracellular calcium mobilization by FLIPR assay
Sequence of 5-hydroxytryptamine receptor 2A (Homo sapiens) (P28223 whole entry): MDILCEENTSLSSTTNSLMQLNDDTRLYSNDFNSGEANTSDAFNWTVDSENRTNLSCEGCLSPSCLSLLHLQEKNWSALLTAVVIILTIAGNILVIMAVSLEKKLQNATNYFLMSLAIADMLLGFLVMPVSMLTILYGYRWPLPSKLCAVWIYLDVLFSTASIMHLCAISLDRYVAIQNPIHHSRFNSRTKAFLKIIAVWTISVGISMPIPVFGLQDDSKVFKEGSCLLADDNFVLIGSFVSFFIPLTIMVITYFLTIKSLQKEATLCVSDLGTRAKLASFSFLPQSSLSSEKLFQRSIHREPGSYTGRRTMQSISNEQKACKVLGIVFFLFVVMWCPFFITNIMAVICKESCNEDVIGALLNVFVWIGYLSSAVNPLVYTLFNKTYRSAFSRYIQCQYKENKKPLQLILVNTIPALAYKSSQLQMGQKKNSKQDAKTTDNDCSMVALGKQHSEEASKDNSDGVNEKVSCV
Procedure, shortened: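 FLIPR Tetra calcium-dye assay at human 5-HT2A. Compounds without intrinsic activity that inhibited the fluorescence rise to the EC80 of 5-HT by at least 50% at 10 μM went on to Ke determination. For this, an 8-point half-log 5-HT concentration-response curve was run with and without a single antagonist concentration. Ke = [L]/(DR-1), where DR = A'/A (ratio of 5-HT EC50s).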

[3] = target: 5-hydroxytryptamine receptor 2A (Homo sapiens) (UniProt P28223); experiment: Agonist activity at human 5-HT2A receptor assessed as intracellular calcium mobilization at 10 uM by FLIPR assay
Procedure, shortened: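 Multi-well FLIPR Tetra screen at 10 μM for intrinsic activity at human 5-HT2A receptor. Read-out is receptor-mediated mobilization of internal calcium, detected with a calcium-sensitive fluorescent dye.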

SMILES | Ke [1] [nM] | Ke [2] [nM] | Emax [3] [%]
CCCCN1CCc2cc(OC)c(OC)c3c2C1Cc1cc2c(cc1-3)OCO2 (racemic) | 210 | > 10000 | 
CCC(CC)COc1c(OC)cc2c3c1-c1cc4c(cc1CC3N(C)CC2)OCO4 (centres undefined) | > 10000 | 806 | 
CCOc1cc2c3c(c1OC)-c1cc4c(cc1CC3N(C)CC2)OCO4 (racemic) | 52 | 378 | 
COc1cc2c3c(c1OCC1CCCC1)-c1cc4c(cc1CC3N(C)CC2)OCO4 (racemic) | > 10000 |  | 35
CCCCCOc1cc2c3c(c1OC)-c1cc4c(cc1CC3N(C)CC2)OCO4 (racemic) | 449 | > 10000 | 
COc1c(Br)c2c3c(c1OC)-c1cc4c(cc1CC3N(C)CC2)OCO4 (racemic) | > 10000 | 53 | 
C=CCOc1c(OC)cc2c3c1-c1cc4c(cc1CC3N(C)CC2)OCO4 (racemic) | > 10000 | 70 | 
CCCCCN1CCc2cc(OC)c(OC)c3c2C1Cc1cc2c(cc1-3)OCO2 (racemic) | 720 | > 10000 | 
CCCCOc1cc2c3c(c1OC)-c1cc4c(cc1CC3N(C)CC2)OCO4 (racemic) | 234 | 943 | 
COc1cc2c3c(c1OCCC(C)C)-c1cc4c(cc1CC3N(C)CC2)OCO4 (racemic) | > 10000 |  | 19
COc1c(Br)c2c3c(c1OC)-c1c(Br)c4c(c(Br)c1CC3N(C)CC2)OCO4 (racemic) | > 10000 | 43 | 
COc1cc2c3c(c1OCCCO)-c1cc4c(cc1CC3N(C)CC2)OCO4 (racemic) | > 10000 | 708 | 
COc1cc2c3c(c1OC)-c1cc4c(cc1CC3N(CC1CC1)CC2)OCO4 (racemic) | 319 | > 10000 | 
COc1c(OCC2CC2)cc2c3c1-c1cc4c(cc1CC3N(C)CC2)OCO4 (racemic) | 195 | 484 | 
CCCOc1cc2c3c(c1OC)-c1cc4c(cc1CC3N(C)CC2)OCO4 (racemic) | 133 | 389 | 
COc1cc2c3c(c1OCC1CCCCC1)-c1cc4c(cc1CC3N(C)CC2)OCO4 (racemic) | > 10000 | 1720 | 
COc1cc2c3c(c1OCC(C)C)-c1cc4c(cc1CC3N(C)CC2)OCO4 (racemic) | > 10000 | 367 | 
COc1cc2c3c(c1OC)-c1cc4c(cc1CC3N(C)CC2)OCO4 (racemic) | 36 |  | 
CCCCCCOc1c(OC)cc2c3c1-c1cc4c(cc1CC3N(C)CC2)OCO4 (racemic) | > 10000 | 71 | 
CCCN1CCc2cc(OC)c(OC)c3c2C1Cc1cc2c(cc1-3)OCO2 (racemic) | 38 | > 10000 | 
COc1cc2c3c(c1OCC1CCC1)-c1cc4c(cc1CC3N(C)CC2)OCO4 (racemic) | > 10000 |  | 25
COc1c(OCc2ccccc2)cc2c3c1-c1cc4c(cc1CC3N(C)CC2)OCO4 (racemic) | 1920 | 154 | 
CCN1CCc2cc(OC)c(OC)c3c2C1Cc1cc2c(cc1-3)OCO2 (racemic) | 26 |  | 

Reference: ChEMBL document CHEMBL1828541, “New aporphinoid 5-HT2A and α1A antagonists via structural manipulations of nantenine” (Bioorg Med Chem, 2011)
